In ChEMBL document CHEMBL2321676, “Antimalarial and Structural Studies of Pyridine-containing Inhibitors of 1-Deoxyxylulose-5-phosphate Reductoisomerase” (ACS Med Chem Lett, 2013):

Assays:
Plasmodium falciparum [1] = experiment: Antimalarial activity against Plasmodium falciparum 3D7 after 3 days by SYBR green I assay; type: functional, organism-based; details: 3D7, 72 h
Plasmodium falciparum [2] = experiment: Antimalarial activity against Plasmodium falciparum Dd2 after 3 days by SYBR green I assay; type: functional, organism-based; details: Dd2, 72 h
Plasmodium falciparum [3] = experiment: Ratio of fosmidomycin Ki to compound Ki for Plasmodium falciparum recombinant DXR
[4] = Selectivity index, ratio of EC50 for human WI38 cells to EC50 for Plasmodium falciparum; type: toxicity, cell-based, WI-38; details: read-out: Ratio EC50
WI-38 = experiment: Cytotoxicity against human WI38 cells after 48 hrs by MTS assay; type: cell-based; details: WI-38, 48 h
[5] = Inhibition of Plasmodium falciparum recombinant DXR using DXP as substrate preincubated for 5 mins
How it was run: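 Recombinant P. falciparum DXR. Inhibition is expressed as Ki.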

[6] = Inhibition of Escherichia coli recombinant DXR using DXP as substrate preincubated for 5 mins
[7] = Half life in plasma (unknown origin); type: ADME, cell-free; details: unidentified

CC(=O)N(O)CCC(c1ccccc1)P(=O)(O)O (stereo unspecified)
EC50 (Plasmodium falciparum [1]): 3.5 µM
EC50 (Plasmodium falciparum [2]): 1.7 µM

CC(=O)N(O)CCC(c1ccncc1)P(=O)(O)O (stereo unspecified)
Ratio Ki (Plasmodium falciparum [3]): 1.6
selectivity ratio [4]: > 1700
EC50 (WI-38): > 300 µM
EC50 (Plasmodium falciparum [1]): 0.63 µM
Ki [5]: 0.013 µM
Ki [6]: 0.082 µM
EC50 (Plasmodium falciparum [2]): 0.46 µM

CCN(CC)CCCC(C)Nc1ccnc2cc(Cl)ccc12 (stereo unspecified) [CHLOROQUINE]
EC50 (Plasmodium falciparum [1]): 0.021 µM
EC50 (Plasmodium falciparum [2]): 0.12 µM

O=CN(O)CCCP(=O)(O)O [FOSMIDOMYCIN]
half-life [7]: 1 h
EC50 (Plasmodium falciparum [1]): 1.17 µM
EC50 (Plasmodium falciparum [2]): 0.44 µM

CC(=O)N(O)CCC(c1cccnc1)P(=O)(O)O (stereo unspecified)
Ratio Ki (Plasmodium falciparum [3]): 11
selectivity ratio [4]: > 1700
EC50 (WI-38): > 300 µM
EC50 (Plasmodium falciparum [1]): 0.44 µM
Ki [5]: 0.0019 µM
Ki [6]: 0.042 µM
EC50 (Plasmodium falciparum [2]): 0.31 µM

O=CN(O)CCC(c1cccnc1)P(=O)(O)O (stereo unspecified)
selectivity ratio [4]: > 1700
EC50 (WI-38): > 300 µM
EC50 (Plasmodium falciparum [1]): 0.34 µM
Ki [5]: 0.013 µM
Ki [6]: 0.087 µM
EC50 (Plasmodium falciparum [2]): 0.18 µM

O=CN(O)CCC(c1ccncc1)P(=O)(O)O (stereo unspecified)
Ratio Ki (Plasmodium falciparum [3]): 2.4
selectivity ratio [4]: > 1700
EC50 (WI-38): > 300 µM
EC50 (Plasmodium falciparum [1]): 0.18 µM
Ki [5]: 0.0089 µM
Ki [6]: 0.035 µM
EC50 (Plasmodium falciparum [2]): 0.17 µM

O=CN(O)CCC(c1ccccc1)P(=O)(O)O (stereo unspecified)
Ki [5]: 0.48 µM
Ki [6]: 1.5 µM
